# Test results taken from ChEMBL document CHEMBL1140441, “Design, synthesis, and activity of analogues of phosphinothricin as inhibitors of glutamine synthetase” (J Med Chem, 2005).
# Legend:
# [1] = target: T1, Glutamine synthetase (Escherichia coli K-12, UniProt P0A9C5); experiment: Inhibitory concentration against glutamine synthetase incubated at 37 degree C for 20 minutes in pH 7.4
# T1 sequence (P0A9C5 whole entry): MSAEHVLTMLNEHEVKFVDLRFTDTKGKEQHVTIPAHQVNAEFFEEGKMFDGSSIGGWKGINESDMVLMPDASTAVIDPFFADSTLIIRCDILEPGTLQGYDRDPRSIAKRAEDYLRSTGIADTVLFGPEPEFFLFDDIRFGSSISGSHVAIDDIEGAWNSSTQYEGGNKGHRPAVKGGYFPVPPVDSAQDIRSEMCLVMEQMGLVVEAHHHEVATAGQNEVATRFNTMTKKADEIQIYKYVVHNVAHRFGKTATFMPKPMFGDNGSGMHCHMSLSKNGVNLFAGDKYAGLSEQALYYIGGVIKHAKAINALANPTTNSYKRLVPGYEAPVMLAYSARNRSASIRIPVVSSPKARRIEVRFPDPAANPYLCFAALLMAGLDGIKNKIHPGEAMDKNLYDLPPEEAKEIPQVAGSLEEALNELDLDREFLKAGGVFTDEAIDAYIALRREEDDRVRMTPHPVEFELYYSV
# Summary of the method: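 Fully activated E. coli strain W GS (30 pkat) in 50 mM Tris-HCl pH 7.4 with 100 mM glutamate, 5 mM ATP, 1 mM NH4Cl and 25 mM MgCl2, run at 37 °C for up to 20 min. Phosphate release was measured from the initial linear rate. IC50 came from linear regression of % control against log concentration.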
# [2] = target: T1, Glutamine synthetase; experiment: (§1) Binding affinity towards glutamine synthetase
# Summary of the method: (§2)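 E. coli strain W glutamine synthetase (fully activated), full forward reaction read by inorganic phosphate release at 37 °C, pH 7.4 Tris-HCl. Glutamate was varied from 15 to 80 mM, with ATP and NH4Cl fixed at standard levels. At least four inhibitor levels were tested, each dose at least in triplicate. Ki came from Lineweaver–Burk plots and is given as mean ± SEM.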
# [3] = target: T1, Glutamine synthetase; experiment: as §1; summary of the method: as §2; remark: listed apart in the source
Compound,IC50 [1] [µM],Ki [2] [µM],Ki [3] [µM]
NCP(=O)(O)CC[C@H](N)C(=O)O,1,0.59,0.59
NCCP(=O)(O)CC[C@H](N)C(=O)O,55,13,13
N[C@@H](CCP(=O)(O)CCC(=O)O)C(=O)O,970,150,147
CP(=O)(O)CC[C@H](N)C(=O)O,1.2,0.6,0.6
N[C@@H](CCP(=O)(O)CO)C(=O)O,10.4,2.1,2.1
C[C@@H](N)P(=O)(O)CC[C@H](N)C(=O)O,31,3.4,3.4
C[C@H](N)P(=O)(O)CC[C@H](N)C(=O)O (mixture of isomers),33,3.7,3.7
